Measured values from ChEMBL document CHEMBL4480361, “Design, synthesis, and in vitro biological evaluation of novel benzimidazole tethered allylidenehydrazinylmethylthiazole derivatives as potent inhibitors of Mycobacterium tuberculosis” (Medchemcomm, 2019).
≈ marks a conversion by molar mass, not a printed value.

How the values were obtained:
[1] = system: Mycobacterium tuberculosis; assay: Antitubercular activity against auto-luminescent Mycobacterium tuberculosis H37Ra measured for 5 days by luminescence assay; type: functional; settings: 120 h
Method in brief: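 Unmarked autoluminescent H37Ra homogenised with glass beads, grown in 7H9 with 0.05% Tween 80 and 10% OADC to OD600 0.3–0.5. At 2 million RLU, diluted to 2000–4000 RLU in Tween-free 7H9. Compounds tested in 3-fold steps from […] μg mL⁻¹, with DMSO and rifampicin (10, 1, 0.1 μg mL⁻¹) controls. RLU read daily for 5 days. MIClux is the lowest concentration giving RLUdrug/RLUDMSO below 10%.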

MDCK = assay: Cytotoxicity against MDCK cells assessed as reduction in cell viability after 72 hrs by CCK-8 assay; type: cell-based; settings: Canis lupus familiaris
[2] = system: Mycobacterium tuberculosis; assay: Antitubercular activity against Mycobacterium tuberculosis H37Ra measured for 5 days by resazurin dye-based assay; type: functional; settings: 120 h

Work on `NC(=S)N/N=C(/C=C/c1ccc(Cl)c(F)c1)c1nc2ccccc2[nH]1` yielded an MIC90 [1] of 5 µg/mL (≈ 13.4 µM) and an IC50 (MDCK) of 1.5 µg/mL (≈ 4.01 µM).
In the case of `Cc1csc(N/N=C(/C=C/c2ccc(F)cc2)c2nc3ccccc3[nH]2)n1`, the MIC90 [1] is reported as 5 µg/mL (≈ 13.2 µM).
`NC(=S)N/N=C(/C=C/c1ccc[nH]1)c1nc2ccccc2[nH]1` was tested, and the MIC90 [1] was 100 µg/mL (≈ 322 µM).
For `NC(=S)N/N=C(/C=C/c1ccc(Br)cc1)c1nc2ccccc2[nH]1`, the MIC90 [1] was 4 µg/mL (≈ 9.99 µM) and the IC50 (MDCK) was 2.6 µg/mL (≈ 6.5 µM).
`Cc1ccc(/C=C/C(=N/Nc2nc(C)cs2)c2nc3ccccc3[nH]2)cc1` was tested, and the MIC90 [1] was 10 µg/mL (≈ 26.8 µM).
Compound `COc1ccc(/C=C/C(=N/NC(N)=S)c2nc3ccccc3[nH]2)cc1` has an MIC90 [1] of 10 µg/mL (≈ 28.5 µM).
Compound `Cc1csc(N/N=C(/C=C/c2cccc3[nH]ccc23)c2nc3ccccc3[nH]2)n1` has an MIC90 [1] of 10 µg/mL (≈ 25.1 µM).
Work on `Cc1csc(N/N=C(/C=C/c2ccccc2)c2nc3ccccc3[nH]2)n1` yielded an MIC90 [1] of 4 µg/mL (≈ 11.1 µM) and an IC50 (MDCK) of 2.9 µg/mL (≈ 8.07 µM).
For `Cc1csc(N/N=C(/C=C/c2ccc(F)c(C)c2)c2nc3ccccc3[nH]2)n1`, the MIC90 [1] was 10 µg/mL (≈ 25.5 µM).
`NC(=S)N/N=C(/C=C/c1ccc(OC(F)(F)F)cc1)c1nc2ccccc2[nH]1` gave an MIC90 [1] of 5 µg/mL (≈ 12.3 µM) and an IC50 (MDCK) of 0.34 µg/mL (≈ 0.839 µM).
With `Cc1csc(N/N=C(/C=C/c2ccc(Br)cc2)c2nc3ccccc3[nH]2)n1` the MIC90 [1] was 10 µg/mL (≈ 22.8 µM).
In the case of `COc1cc(OC)c(/C=C/C(=N/NC(N)=S)c2nc3ccccc3[nH]2)c(OC)c1`, the MIC90 [1] is reported as > 50 µg/mL.
`NC(=S)N/N=C(/C=C/c1cc(F)cc(F)c1)c1nc2ccccc2[nH]1` was tested, and the MIC90 [1] was 5 µg/mL (≈ 14 µM) and the IC50 (MDCK) was 1.6 µg/mL (≈ 4.48 µM).
`CCN(CC)c1ccc(/C=C/C(=N/Nc2nc(C)cs2)c2nc3ccccc3[nH]2)cc1` was tested, and the MIC90 [1] was 2.5 µg/mL (≈ 5.81 µM) and the IC50 (MDCK) was > 30 µg/mL.
`COc1cccc(/C=C/C(=N/NC(N)=S)c2nc3ccccc3[nH]2)c1OC` gave an MIC90 [1] of 5 µg/mL (≈ 13.1 µM) and an IC50 (MDCK) of 3.9 µg/mL (≈ 10.2 µM).
`Cc1csc(N/N=C(/C=C/c2ccc[nH]2)c2nc3ccccc3[nH]2)n1` gave an MIC90 [1] of 100 µg/mL (≈ 287 µM).
With `NC(=S)N/N=C(/C=C/c1ccccc1)c1nc2ccccc2[nH]1` the MIC90 [1] was 5 µg/mL (≈ 15.6 µM) and the IC50 (MDCK) was 3.4 µg/mL (≈ 10.6 µM).
In the case of `CCN(CC)c1ccc(/C=C/C(=N/NC(N)=S)c2nc3ccccc3[nH]2)cc1`, the MIC90 [1] is reported as 10 µg/mL (≈ 25.5 µM).
With `Cc1cc(/C=C/C(=N/NC(N)=S)c2nc3ccccc3[nH]2)ccc1F` the MIC90 [1] was 4 µg/mL (≈ 11.3 µM) and the IC50 (MDCK) was 1.6 µg/mL (≈ 4.53 µM).
`Cc1csc(N/N=C(/C=C/c2cc(F)cc(F)c2)c2nc3ccccc3[nH]2)n1` showed an MIC90 [1] of 10 µg/mL (≈ 25.3 µM).
With `COc1cc(OC)c(/C=C/C(=N/Nc2nc(C)cs2)c2nc3ccccc3[nH]2)c(OC)c1` the MIC90 [1] was > 50 µg/mL.
With `Cc1ccc(/C=C/C(=N/NC(N)=S)c2nc3ccccc3[nH]2)cc1` the MIC90 [1] was 5 µg/mL (≈ 14.9 µM) and the IC50 (MDCK) was 3.7 µg/mL (≈ 11 µM).
In the case of `COc1cccc(/C=C/C(=N/Nc2nc(C)cs2)c2nc3ccccc3[nH]2)c1OC`, the MIC90 [1] is reported as 10 µg/mL (≈ 23.8 µM).
Work on `Cc1csc(N/N=C(/C=C/c2ccc(Cl)c(F)c2)c2nc3ccccc3[nH]2)n1` yielded an MIC90 [1] of 10 µg/mL (≈ 24.3 µM).
`NC(=S)N/N=C(/C=C/c1ccc(F)cc1)c1nc2ccccc2[nH]1` was tested, and the MIC90 [1] was 2.5 µg/mL (≈ 7.37 µM) and the IC50 (MDCK) was 1.6 µg/mL (≈ 4.71 µM).
For `COc1ccc(/C=C/C(=N/Nc2nc(C)cs2)c2nc3ccccc3[nH]2)cc1`, the MIC90 [1] was 10 µg/mL (≈ 25.7 µM) and the IC50 (MDCK) was 1.9 µg/mL (≈ 4.88 µM).
In the case of `Cc1csc(N/N=C(/C=C/c2ccc(OC(F)(F)F)cc2)c2nc3ccccc3[nH]2)n1`, the MIC90 [1] is reported as 10 µg/mL (≈ 22.6 µM).
Compound `NC(=S)N/N=C(/C=C/c1cccc2[nH]ccc12)c1nc2ccccc2[nH]1` has an MIC90 [1] of 5 µg/mL (≈ 13.9 µM) and an IC50 (MDCK) of 0.91 µg/mL (≈ 2.52 µM).
`CCNC(=O)Nc1nc2cc(-c3cccnc3)cc(-c3ccccn3)c2[nH]1` was tested, and the MIC [2] was 0.001 µg/mL (≈ 0.00279 µM).
`CO[C@H]1/C=C/O[C@@]2(C)Oc3c(C)c(O)c4c(O)c(c(/C=N/N5CCN(C)CC5)c(O)c4c3C2=O)NC(=O)/C(C)=C\C=C\[C@H](C)[C@H](O)[C@@H](C)[C@@H](O)[C@@H](C)[C@H](OC(C)=O)[C@@H]1C` [RIFAMPIN] gave an MIC90 [1] of 0.25 µg/mL (≈ 0.304 µM).
